Measured values reported in paper PMC7127609 (Cancer Letters, 2002).
pIC50, pKi: −log10 of the molar value. Read-outs that look alike come from different tables or passages of the source.

Assays:
K562 cells = assay: Cell growth assay; format: cell-based, human; conditions: for pIC50: Homo sapiens, K562, read-out: IC50p (50% inhibition of cell proliferation); for % of inhibition of cell proliferation: 4th day
U937 cells [1] = assay: Cell growth assay; format: cell-based, human; conditions: for pIC50: Homo sapiens, U-937, read-out: IC50p (50% inhibition of cell proliferation)
In short: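 U937 cells seeded at 5×10^4 cells/ml in RPMI 1640 with 10% FBS and 2 mM glutamine, then grown with graded test compound levels at 37 °C, 5% CO2. Hemocytometer counts on days 3–5, trypan blue viability. IC50p taken from a day-3 inhibition-versus-concentration plot. Efflux arm: MRP inhibitor at 10 μM added with test compound (145 or 13 μM final), counted day 4, two quadruplicate experiments, paired t-test.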

U937 cells [2] = conditions: cited from earlier work
leucine aminopeptidase = conditions: cited from earlier work

Row | Compound | pIC50 (K562 cells) | % of inhibition of cell proliferation (K562 cells; K562, 580 μM bestatin or 26 μM actinonin + verapamil (30 μM)) [%] | pIC50 (U937 cells [1]) | pIC50 (U937 cells [2]; read-out: IC50p, ref 3) | pIC50 (U937 cells [2]; read-out: IC50p, ref 6, 12) | pIC50 (U937 cells [2]; read-out: IC50p, ref 11) | % of inhibition of cell proliferation (K562 cells; K562, 580 μM bestatin or 26 μM actinonin + MK-571 (10 μM)) [%] | % of inhibition of cell proliferation (K562 cells; K562, 580 μM bestatin or 26 μM actinonin + MK-571 (30 μM)) [%] | change of IC50p with time of incubation (K562 cells; K562, 3rd, 4th and 5th days, Fig. 1) | % of inhibition of cell proliferation (U937 cells [1]; U937, 145 μM bestatin or 13 μM actinonin + MK-571 (10 μM), 4th day) [%] | pKi (leucine aminopeptidase) | antiproliferative effect on U937 cells (U937 cells [1]; U937, 10 μM)
1 | CCCCC[C@H](CC(=O)NO)C(=O)N[C@H](C(=O)N1CCC[C@H]1CO)C(C)C [Actinonin] | 4.72 | 78.0±6.6 | 4.96 | – | – | – | – | – | – | – | – | –
2 | CC(C)C[C@H](NC(=O)[C@@H](O)[C@H](N)Cc1ccccc1)C(=O)O [Bestatin] | 3.33 | – | 3.97 | 4.24 | ~3.82 | 5.10 | 66.0±3.7 | 73.6±3.4 | increased significantly | 87.4±4.1 | 7.70 | –
3 | COc1ccc(CCN(C)CCCC(C#N)(c2ccc(OC)c(OC)c2)C(C)C)cc1OC (centres unmarked) [Verapamil, verapamil] | – | – | – | – | – | – | – | – | – | – | – | exhibits an antiproliferative effect
